Reference: ChEMBL document CHEMBL2203123, “Synthesis and biological evaluation of some hydrazone derivatives as new anticandidal and anticancer agents” (Eur J Med Chem, 2012)
Values after ≈ are worked out from the molar mass of the structure shown.

Experiments:
[1] = tested on: Candida albicans; assay: Antifungal activity against Candida albicans ATCC 10231 after 24 hrs by microdilution susceptibility assay; assay type: functional; conditions: ATCC 10231, 24 h
How it was run: (§1)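 Broth microdilution in Mueller Hinton Broth, compounds from DMSO stocks diluted serially; inocula standardized to 10^6 CFU/mL (McFarland 0.5) from overnight MHB cultures. Plates held 37 °C for 24 h; MIC taken as first well without turbidity, aided by 1% tetrazolium violet added for 3 h at 37 °C. Ketoconazole reference.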

[2] = tested on: Candida albicans; assay: Antifungal activity against Candida albicans ATCC 90028 after 24 hrs by microdilution susceptibility assay; assay type: functional; conditions: ATCC 90028, 24 h; how it was run: as §1
[3] = tested on: A549; assay: Cytotoxicity against human A549 cells after 24 hrs by XTT assay; assay type: functional, cell-based; conditions: A549, 24 h
How it was run: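 A549 cells in RPMI 1640 with 10% fetal calf serum, penicillin/streptomycin, 37 °C, 5% CO2; 20,000 cells/well seeded, after 24 h exposed to compounds at 0.00316 µM-10 mM for 24 h. XTT mitochondrial activity read at 480 nm (reference 680 nm) after 3 h; % inhibition per concentration, IC50 by non-linear regression.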

[4] = tested on: Nakaseomyces glabratus; assay: Antifungal activity against Candida glabrata Osmangazi University clinical isolate after 24 hrs by microdilution susceptibility assay; assay type: functional; how it was run: as §1
[5] = tested on: Candida parapsilosis; assay: Antifungal activity against Candida parapsilosis NRRL Y-12696 after 24 hrs by microdilution susceptibility assay; assay type: functional; conditions: Lodderomyces parapsilosis, NRRL Y-12696, 24 h; how it was run: as §1
[6] = tested on: Candida albicans; assay: Antifungal activity against Candida albicans clinical isolate after 24 hrs by microdilution susceptibility assay; assay type: functional; how it was run: as §1
[7] = tested on: Cyberlindnera jadinii; assay: Antifungal activity against Candida utilis NRRL Y-900 after 24 hrs by microdilution susceptibility assay; assay type: functional; conditions: Williopsis jadinii, NRRL Y-900, 24 h; how it was run: as §1
[8] = tested on: Pichia kudriavzevii; assay: Antifungal activity against Candida krusei NRRL Y-7179 after 24 hrs by microdilution susceptibility assay; assay type: functional; conditions: NRRL Y-7179, 24 h; how it was run: as §1
[9] = tested on: NIH3T3; assay: Cytotoxicity against mouse NIH/3T3 cells after 24 hrs by XTT assay; assay type: cell-based; conditions: NIH3T3, 24 h
How it was run: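 Mouse NIH3T3 fibroblasts grown in DMEM with fetal calf serum, penicillin/streptomycin, 37 °C, 5% CO2; 20,000 cells/well, treated after 24 h with 0.00316 µM-10 mM compound for 24 h. Viability via XTT (3 h, OD 480 nm, reference 680 nm); % inhibition computed and IC50 fitted by non-linear regression.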

[10] = tested on: Nakaseomyces glabratus; assay: Antifungal activity against Candida glabrata Anadolu University clinical isolate after 24 hrs by microdilution susceptibility assay; assay type: functional; how it was run: as §1

| Structure (SMILES) | MIC [1] [µg/mL] | MIC [2] [µg/mL] | IC50 [3] [mM] | MIC [4] [µg/mL] | MIC [5] [µg/mL] | MIC [6] [µg/mL] | MIC [7] [µg/mL] | MIC [8] [µg/mL] | IC50 [9] [mM] | MIC [10] [µg/mL] |
| --- | --- | --- | --- | --- | --- | --- | --- | --- | --- | --- |
| C/C(=N\NC(=O)CSc1nnnn1C)c1ccc(Cl)cc1 | > 8000 | > 8000 | 6 | > 8000 | > 8000 | > 8000 | > 8000 | > 8000 | 0.1 | > 8000 |
| C/C(=N\NC(=O)CSc1nnnn1C)c1ccc(Cl)cc1Cl | > 8000 | > 8000 | 0.8 | > 8000 | > 8000 | > 8000 | > 8000 | > 8000 | 1 | > 8000 |
| C/C(=N\NC(=O)CSc1nnnn1C)c1cc(Cl)ccc1Cl | > 8000 | > 8000 | 1.5 | > 8000 | > 8000 | > 8000 | > 8000 | > 8000 | 1 | > 8000 |
| Cn1nnnc1SCC(=O)N/N=C/c1ccccc1 | > 8000 | > 8000 | 3.16 | > 8000 | > 8000 | > 8000 | > 8000 | > 8000 | 9.7 | > 8000 |
| Cn1nnnc1SCC(=O)N/N=C/c1ccc([N+](=O)[O-])cc1 | > 8000 | > 8000 | 0.632 | > 8000 | > 8000 | > 8000 | > 8000 | > 8000 | 9.3 | > 8000 |
| Cc1ccc(/C=N/NC(=O)CSc2nnnn2C)cc1 | > 8000 | > 8000 | 3.16 | > 8000 | > 8000 | > 8000 | > 8000 | > 8000 | 3.16 | > 8000 |
| Cn1nnnc1SCC(=O)N/N=C/c1ccc(F)cc1 | > 8000 | > 8000 | 3.16 | > 8000 | > 8000 | > 8000 | > 8000 | > 8000 | 10 | > 8000 |
| Cn1nnnc1SCC(=O)N/N=C/c1ccc(Cl)cc1 | > 8000 | > 8000 | 0.1 | > 8000 | > 8000 | > 8000 | > 8000 | > 8000 | 2.1 | > 8000 |
| Cn1nnnc1SCC(=O)N/N=C/c1ccc(Br)cc1 | > 8000 | > 8000 | > 10 | > 8000 | > 8000 | > 8000 | > 8000 | > 8000 | 10 | > 8000 |
| CC(C)c1ccc(/C=N/NC(=O)CSc2nnnn2C)cc1 | > 8000 | > 8000 | 0.4 | > 8000 | > 8000 | > 8000 | > 8000 | > 8000 | 1.2 | > 8000 |
| Cn1nnnc1SCC(=O)N/N=C/c1ccc(C(F)(F)F)cc1 | > 8000 | > 8000 | 6.32 | > 8000 | > 8000 | > 8000 | > 8000 | > 8000 | > 10 | > 8000 |
| Cn1nnnc1SCC(=O)N/N=C/c1cccc([N+](=O)[O-])c1 | > 8000 | > 8000 | > 10 | > 8000 | > 8000 | > 8000 | > 8000 | > 8000 | 2 | > 8000 |
| Cn1nnnc1SCC(=O)N/N=C/c1cccc(F)c1 | > 8000 | > 8000 | 6.32 | > 8000 | > 8000 | > 8000 | > 8000 | > 8000 | 6.32 | > 8000 |
| Cn1nnnc1SCC(=O)N/N=C/c1ccccc1Cl | > 8000 | > 8000 | 6.32 | > 8000 | > 8000 | > 8000 | > 8000 | > 8000 | > 10 | > 8000 |
| CC(=O)N1CCN(c2ccc(OCC3COC(Cn4ccnc4)(c4ccc(Cl)cc4Cl)O3)cc2)CC1 (stereo not drawn) [KETOCONAZOLE] | 15 (≈ 0.0282 mM) | 31 (≈ 0.0583 mM) | – | 15 (≈ 0.0282 mM) | 3 (≈ 0.00565 mM) | 3 (≈ 0.00565 mM) | 15 (≈ 0.0282 mM) | 3 (≈ 0.00565 mM) | – | 1 (≈ 0.00188 mM) |
